From ChEMBL document CHEMBL4041525, “Newly Designed Quinolinol Inhibitors Mitigate the Effects of Botulinum Neurotoxin A in Enzymatic, Cell-Based, and ex Vivo Assays” (J Med Chem, 2017) come the findings set out here.

For experiment [1], the target named is Botulinum neurotoxin type A (Clostridium botulinum) (UniProt P0DPI0). Description: Inhibition of BoNT/A induced paralysis in intoxicated CD1 mouse hemidiaphragm muscles assessed as increase in half paralysis time at 20 uM pretreated for 1 hr followed by intoxication.
Sequence of Botulinum neurotoxin type A (Clostridium botulinum) (P0DPI0 2-448 limits assumed): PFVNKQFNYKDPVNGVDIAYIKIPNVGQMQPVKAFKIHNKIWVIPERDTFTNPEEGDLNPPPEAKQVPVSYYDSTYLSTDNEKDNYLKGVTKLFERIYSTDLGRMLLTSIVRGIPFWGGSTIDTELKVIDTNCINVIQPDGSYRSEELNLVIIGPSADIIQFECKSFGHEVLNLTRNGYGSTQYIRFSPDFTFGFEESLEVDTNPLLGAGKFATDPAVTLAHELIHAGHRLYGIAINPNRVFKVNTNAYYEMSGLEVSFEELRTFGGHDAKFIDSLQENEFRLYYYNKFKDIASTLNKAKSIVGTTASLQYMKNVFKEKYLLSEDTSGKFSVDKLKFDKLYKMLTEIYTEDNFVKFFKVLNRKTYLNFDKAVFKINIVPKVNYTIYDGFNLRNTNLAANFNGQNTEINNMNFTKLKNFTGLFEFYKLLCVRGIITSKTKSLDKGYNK
In experiment [2] the target is T1, Botulinum neurotoxin type A (Clostridium botulinum, UniProt P0DPI0). Description: Inhibition of protease activity of recombinant Clostridium botulinum BoNT/A light chain (425 amino acids) using SNAP-25 as substrate preincubated for 20 followed by substrate addition measured for 25 mins by FRET analysis. The gist of the method:
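Compound (from 50X DMSO stock) preincubated 20 min with recombinant 425-aa BoNT/A LC (56 nM working solution) in 40 mM HEPES, 0.1% Triton X-100, pH 7.4. SNAPtide FRET substrate (6 µM solution) then added and read for 25 min at ex 490/em 523 nm. V0 taken from linear slopes, in duplicate at ≥4 inhibitor dilutions, normalized to DMSO. IC50 from Hill-equation fit.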

Experiment [3] addresses Botulinum neurotoxin type A (Clostridium botulinum) (UniProt P0DPI0). Description: Inhibition of BoNT/A light chain mediated proteolysis of CFP and YFP tagged full-length SNAP-25 expressed in BoCells at 25 uM after 20 hrs by fluorescence assay.
Experiment [4] shares this target. To be noted: 12.5 uM.
Experiment [5] has as its target T1, Botulinum neurotoxin type A. The experiment is described as follows: Uncompetitive inhibition of recombinant Clostridium botulinum BoNT/A light chain (425 amino acids) using SNAP-25 as substrate preincubated for 20 followed by substrate addition measured for 25 mins by Lineweaver-Burk plot analysis.

pIC50, pKi: −log10 of the molar value. Calls of active or inactive are those of the source. The calls are words filed in the database; no cut-off is given here.

For orientation: pIC50 means −log10 of the IC50, conventionally taken in molar units. The pKi is −log10 of the Ki, conventionally taken in molar units.

T1 sequence (P0DPI0 2-448 limits assumed): as above

Take `CNNc1ccc2c(S(=O)(=O)N3CCc4c(Cl)cccc43)ccc(O)c2n1`: the inhibition result in experiment [1], in experiment [3] and in experiment [4] was “Active” throughout. In addition, the pIC50 in experiment [2] was 5.49.

`CCNc1ccc2c(S(=O)(=O)N3CCc4c(Cl)cccc43)ccc(O)c2n1`: in experiment [2], the pIC50 is 4.54.

As for `Nc1ccc2c(S(=O)(=O)N3CCc4c(Cl)cccc43)ccc(O)c2n1`, the inhibition entry in experiment [1] and in experiment [3] was “Active” throughout. In experiment [2], the pIC50 was 5.47.

As to `O=S(=O)(Nc1cccc(Cl)c1)c1ccc(O)c2ncccc12`, in experiment [2], the pIC50 was 5.14.

On to `Oc1c(C(Nc2ccccn2)c2ccccc2)ccc2cccnc12` (stereo not drawn), for which the inhibition result in experiment [1] and in experiment [3] was “inactive” in each case.

Take `NNc1ccc2c(S(=O)(=O)N3CCc4c(Cl)cccc43)ccc(O)c2n1`: the inhibition result in experiment [1] is “Active”. The pKi in experiment [5] was 6.05. Also, the pIC50 in experiment [2] is 5.81. For the same compound, the inhibition result in experiment [3] is “inactive”.

Consider `O=S(=O)(c1ccc(O)c2ncccc12)N1CCCCC1`, for which, in experiment [2], the pIC50 is 4.74.

Regarding `CNc1ccc2c(S(=O)(=O)N3CCc4c(Cl)cccc43)ccc(O)c2n1`, the pIC50 in experiment [2] was 4.42.

On to `O=S(=O)(c1ccc(O)c2ncccc12)N1CCc2c(Cl)cccc21`, for which the inhibition entry in experiment [1] and in experiment [3] was “Active” each time. Moreover, in experiment [5], the pKi was 5.69. Also, the pIC50 in experiment [2] was 5.44.

Consider `CN(c1ccccc1)S(=O)(=O)c1ccc(O)c2ncccc12`, for which, in experiment [2], the pIC50 is 5.14.

On to `O=S(=O)(Nc1ccccc1)c1ccc(O)c2ncccc12`, for which the negative logarithm of the IC50 (pIC50) in experiment [2] is 4.90.

Regarding `CN(c1cccc(Cl)c1)S(=O)(=O)c1ccc(O)c2ncccc12`, the pIC50 in experiment [2] is 5.37.

As to `O=S(=O)(c1ccc(O)c2ncccc12)N1CCc2ccc(Cl)cc21`, in experiment [2], the pIC50 is 4.89.

Regarding `CC(=O)NNc1ccc2c(S(=O)(=O)N3CCc4c(Cl)cccc43)ccc(O)c2n1`, the inhibition result in experiment [1] was “Active”. In experiment [2], the pIC50 was 5.27. Moreover, in experiment [3], the inhibition result is “inactive”.
